Results: ChEMBL document CHEMBL2424551, “Synthesis, in vitro evaluation and molecular modelling of naphthalimide analogue as anticancer agents” (2013)
The source made the active and inactive calls. No cut-off for these calls is given here.

What was measured:
Assay type in all cases: functional
MDA-MB-435 = assay: Growth inhibition of human MDA-MB-435 cells at 10 uM after 48 hrs by SRB assay; conditions: MDA-MB-435, 48 h, read-out: GI
How it was run: (§1)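 Cells grown in RPMI 1640 with 5% FBS and 2 mM L-glutamine, plated at 5000–40,000 cells/well by doubling time and preincubated 24 h (37 °C, 5% CO2); a time-zero plate is TCA-fixed. Single dose added, then 48 h incubation. Fixed with cold TCA, stained with 0.4% SRB, dye solubilized in 10 mM Tris base, absorbance at 515 nm; percent growth vs time-zero and untreated control.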

NCI-H460 = assay: Growth inhibition of human NCI-H460 cells at 10 uM after 48 hrs by SRB assay; conditions: NCI-H460, 48 h, read-out: GI; how it was run: as §1
UACC-257 = assay: Growth inhibition of human UACC257 cells at 10 uM after 48 hrs by SRB assay; conditions: UACC-257, 48 h, read-out: GI
How it was run: (§2)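 NCI 60-cell-line screen with a single 10 µM dose. Cells are grown in RPMI 1640 with 5% FBS and 2 mM L-glutamine, plated at 5000–40,000 cells/well according to doubling time, and preincubated 24 h at 37 °C, 5% CO2; time-zero plates are TCA-fixed at that point. Drug exposure is 48 h. Adherent cells are fixed with cold TCA, stained with 0.4% SRB in 1% acetic acid and read at 515 nm. Percent growth is calculated relative to time-zero and untreated controls and reported as GI%.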

BT-549 = assay: Growth inhibition of human BT549 cells at 10 uM after 48 hrs by SRB assay; conditions: BT-549, 48 h, read-out: GI; how it was run: as §1
NCI-H226 = assay: Growth inhibition of human NCI-H226 cells at 10 uM after 48 hrs by SRB assay; conditions: NCI-H226, 48 h, read-out: GI; how it was run: as §1
HCT-116 = assay: Growth inhibition of human HCT116 cells at 10 uM after 48 hrs by SRB assay; conditions: HCT-116, 48 h, read-out: GI; how it was run: as §1
HOP-92 = assay: Growth inhibition of human HOP92 cells at 10 uM after 48 hrs by SRB assay; conditions: HOP-92, 48 h, read-out: GI; how it was run: as §1
Malme-3M = assay: Growth inhibition of human MALME-3M cells at 10 uM after 48 hrs by SRB assay; conditions: read-out: GI; how it was run: as §1
PC-3 = assay: Growth inhibition of human PC3 cells at 10 uM after 48 hrs by SRB assay; conditions: PC-3, 48 h, read-out: GI; how it was run: as §1
SN12C = assay: Growth inhibition of human SN12C cells at 10 uM after 48 hrs by SRB assay; conditions: read-out: GI; how it was run: as §2
UO-31 = assay: Growth inhibition of human UO31 cells at 10 uM after 48 hrs by SRB assay; conditions: UO-31, 48 h, read-out: GI; how it was run: as §2
SK-MEL-2 = assay: Growth inhibition of human SK-MEL-2 cells at 10 uM after 48 hrs by SRB assay; conditions: SK-MEL-2, 48 h, read-out: GI; how it was run: as §1
SNB-75 = assay: Growth inhibition of human SNB75 cells at 10 uM after 48 hrs by SRB assay; conditions: SNB-75, 48 h, read-out: GI; how it was run: as §2
MDA-MB-231 = assay: Growth inhibition of human MDA-MB-231 cells at 10 uM after 48 hrs by SRB assay; conditions: MDA-MB-231, 48 h, read-out: GI; how it was run: as §1
SR = assay: Growth inhibition of human SR cells at 10 uM after 48 hrs by SRB assay; conditions: read-out: GI; how it was run: as §2
U-251 = assay: Growth inhibition of human U251 cells at 10 uM after 48 hrs by SRB assay; conditions: U-251, 48 h, read-out: GI; how it was run: as §2
CAKI-1 = assay: Growth inhibition of human Caki1 cells at 10 uM after 48 hrs by SRB assay; conditions: CAKI-1, 48 h, read-out: GI; how it was run: as §1
[1] = Growth inhibition of human HCC2998 cells at 10 uM after 48 hrs by SRB assay; conditions: HCC 2998, 48 h, read-out: GI; how it was run: as §1
HOP-62 = assay: Growth inhibition of human HOP62 cells at 10 uM after 48 hrs by SRB assay; conditions: HOP-62, 48 h, read-out: GI; how it was run: as §1
SF-295 = assay: Growth inhibition of human SF295 cells at 10 uM after 48 hrs by SRB assay; conditions: SF-295, 48 h, read-out: GI; how it was run: as §1
SF-539 = assay: Growth inhibition of human SF539 cells at 10 uM after 48 hrs by SRB assay; conditions: SF-539, 48 h, read-out: GI; how it was run: as §1
A498 = assay: Growth inhibition of human A498 cells at 10 uM after 48 hrs by SRB assay; conditions: A498, 48 h, read-out: GI; how it was run: as §1
SNB-19 = assay: Growth inhibition of human SNB19 cells at 10 uM after 48 hrs by SRB assay; conditions: SNB-19, 48 h, read-out: GI; how it was run: as §2
ACHN = assay: Growth inhibition of human ACHN cells at 10 uM after 48 hrs by SRB assay; conditions: read-out: GI; how it was run: as §1
OVCAR-5 = assay: Growth inhibition of human OVCAR5 cells at 10 uM after 48 hrs by SRB assay; conditions: OVCAR-5, 48 h, read-out: GI; how it was run: as §1
HL-60(TB) = assay: Growth inhibition of human HL-60(TB) cells at 10 uM after 48 hrs by SRB assay; conditions: HL-60, 48 h, read-out: GI
How it was run: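 Single-concentration pass across the 60-line panel in RPMI 1640 with 5% FBS. Cells preincubated 24 h, then exposed 48 h at 37 °C, 5% CO2. Read by SRB staining with absorbance at 515 nm. Percent growth is taken relative to time-zero and untreated controls and reported as percent growth inhibition (GI %).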

MCF7 = assay: Growth inhibition of human MCF7 cells at 10 uM after 48 hrs by SRB assay; conditions: MCF7, 48 h, read-out: GI; how it was run: as §1
RPMI-8226 = assay: Growth inhibition of human RPMI8226 cells at 10 uM after 48 hrs by SRB assay; conditions: RPMI-8226, 48 h, read-out: GI; how it was run: as §1
NCI-H23 = assay: Growth inhibition of human NCI-H23 cells at 10 uM after 48 hrs by SRB assay; conditions: NCI-H23, 48 h, read-out: GI; how it was run: as §1
K562 = assay: Growth inhibition of human K562 cells at 10 uM after 48 hrs by SRB assay; conditions: K562, 48 h, read-out: GI; how it was run: as §1
MOLT-4 = assay: Growth inhibition of human MOLT4 cells at 10 uM after 48 hrs by SRB assay; how it was run: as §1
CCRF-CEM = assay: Growth inhibition of human CCRF-CEM cells at 10 uM after 48 hrs by SRB assay; conditions: read-out: GI; how it was run: as §1
NCI-H322M = assay: Growth inhibition of human NCI-H322M cells at 10 uM after 48 hrs by SRB assay; conditions: read-out: GI; how it was run: as §1
SW-620 = assay: Growth inhibition of human SW620 cells at 10 uM after 48 hrs by SRB assay; conditions: SW-620, 48 h, read-out: GI; how it was run: as §2

## Nc1ccc(Sc2ccc3c4c2cccc4c(=O)n2c4ccccc4nc32)cc1
MDA-MB-435
  inhibition of growth at 10 µM: < 20%
NCI-H460
  inhibition of growth at 10 µM: 90.5%
UACC-257
  inhibition of growth at 10 µM: 29%
BT-549
  inhibition of growth at 10 µM: 40.9%
NCI-H226
  inhibition of growth at 10 µM: 59.4%
HCT-116
  inhibition of growth at 10 µM: 53.2%
HOP-92
  inhibition of growth at 10 µM: 71.3%
Malme-3M
  inhibition of growth at 10 µM: 66%
PC-3
  inhibition of growth at 10 µM: 49.6%
SN12C
  inhibition of growth at 10 µM: 80.8%
UO-31
  inhibition of growth at 10 µM: 90.7%
SK-MEL-2
  inhibition of growth at 10 µM: < 20%
SNB-75
  inhibition of growth at 10 µM: 56.3%
MDA-MB-231
  inhibition of growth at 10 µM: 45.6%
SR
  inhibition of growth at 10 µM: 83.9%
U-251
  inhibition of growth at 10 µM: 60.1%
CAKI-1
  inhibition of growth at 10 µM: 94.1%
[1]
  inhibition of growth at 10 µM: < 20%
HOP-62
  inhibition of growth at 10 µM: 48.8%
SF-295
  inhibition of growth at 10 µM: 88%
SF-539
  inhibition of growth at 10 µM: 51.5%
A498
  inhibition of growth at 10 µM: 41.2%
SNB-19
  inhibition of growth at 10 µM: 53.7%
ACHN
  inhibition of growth at 10 µM: 77.9%
OVCAR-5
  inhibition of growth at 10 µM: < 20%
HL-60(TB)
  inhibition of growth at 10 µM: 81.8%
MCF7
  inhibition of growth at 10 µM: 76.4%
RPMI-8226
  inhibition of growth at 10 µM: 50%
NCI-H23
  inhibition of growth at 10 µM: 62.5%
K562
  inhibition of growth at 10 µM: 39.7%
MOLT-4
  growth inhibition (GI): Active
CCRF-CEM
  inhibition of growth at 10 µM: 55.1%
NCI-H322M
  inhibition of growth at 10 µM: 38.2%
SW-620
  inhibition of growth at 10 µM: 53.8%
